From publication PMC5954213 (Molecular pharmaceutics, 2018)
pEC50: −log10 of the molar value. “Also recorded” adds a separate entry of the source.

Columns and labels:
[1] = tested on: mice; experiment: Sensorimotor coordination study using a rotarod apparatus; type: in vivo, mouse; settings: 100 mg/kg oral; 15 rpm, 3 minutes, three time points
In short: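 Mice were dosed orally with 100 mg/kg test compound or vehicle (2% HPMC, 2.5% PEG), n = 9. They were tested on a rotarod at 15 rpm for up to 3 min at three time points, and time balanced was recorded. The control was diazepam 5 mg/kg i.p. in 5% DMSO/35% propylene glycol/60% PBS.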

[2] = tested on: CD4+ T lymphocytes isolated from ova s/c mice; experiment: Automated patch clamp with CD4+ T lymphocytes in the presence of 600 nM GABA; type: cell-based, mouse
In short: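 Splenic CD4+ T cells from ova s/c BALB/c mice were magnetically enriched after RBC lysis, then suspended at 5x10^6 cells/ml in extracellular solution (pH 7.4) with CsCl-based intracellular solution (pH 7.2). Automated whole-cell patch clamp was held at −80 mV. Test compound (final DMSO 0.1%) was applied for 3 s with 600 nM GABA, which was set as 100%. Eight independent runs, n = 12. EC50 and top came from a sigmoidal fit.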

[3] = tested on: ova s/c mice; experiment: EdU staining of lung sections; type: in vivo, mouse; settings: 100 mg/kg; compared to vehicle-treated ova s/c mice
In short: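 Ova s/c mice were dosed orally with test compound 100 mg/kg b.i.d. for 5 days or with vehicle. They received EdU 100 mg/kg i.p. once and were euthanized 4 h later. Lungs were formalin-fixed and paraffin-embedded, and 6 μm sections were permeabilized with 0.5% Triton X-100 for 20 min. EdU was click-labelled with Alexa Fluor 488 azide for 30 min in the dark, with Hoechst 33342 counterstain. Sections were read by fluorescence microscopy.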

[4] = tested on: ova s/c mice; experiment: Cytokine expression in lung homogenate; type: in vivo, mouse; settings: 100 mg/kg p.o. twice daily 5 days
In short: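 Male Balb/c mice were ova/alum-sensitized i.p. on days 0, 7 and 14, then challenged i.n. with ova for 5 days. During challenge they received test compound 100 mg/kg or vehicle (2% HPMC, 2.5% PEG) by oral gavage b.i.d. for 5 days. Snap-frozen whole lung was homogenized in T-PER with protease inhibitors and spun 10,000 rpm for 5 min. Supernatant went to a Th1/Th2/Th17 cytometric bead array on flow cytometry. n = 10/group, one-way ANOVA versus vehicle.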

[5] = In vitro microsomal stability, mouse; type: in vitro ADME
[6] = tested on: α1-3,5β3γ2 GABAARs; type: cell-based; settings: 0.1 μM or 1 μM, current evoked by GABA
In short: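 Cells were transiently transfected with the indicated α subunit plus β3 and γ2L. Mean enhancement of the GABA-evoked current by 0.1 or 1 μM test compound was measured by patch clamp, n = 5, mean ± SEM.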

[7] = tested on: peripheral GABAAR; experiment: NIMH Psychoactive Drug Screening Program; type: binding; settings: 10 μM
[8] = Mouse plasma protein binding; type: in vitro ADME
[9] = Pharmacokinetic profile in mouse blood, lungs and brain; type: in vivo
In short: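 Mice received a single oral gavage of 25 mg/kg test compound, suspended by grinding with PEG and then adding 2% HPMC (final vehicle 2% HPMC, 2.5% PEG). Blood, lung and brain were sampled over time and analysed by LC-MS/MS. Tmax, Cmax, AUC and elimination rate constant were calculated from the concentration-time profiles.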

[10] = tested on: ova s/c BALB/c mice; experiment: Airway hyperresponsiveness; type: in vivo, mouse
[11] = tested on: ova s/c BALB/c mice; experiment: Quantification of airway inflammatory cells in BALF by flow cytometry; type: in vivo, mouse
[12] = tested on: guinea pig airway smooth muscle contracted with 1 μM substance P; experiment: Relaxation of substance P-contracted guinea pig tracheal rings
[13] = tested on: ova s/c mice; experiment: Mucin volume density in lung sections; type: in vivo, mouse
[14] = In vitro microsomal stability, human; type: in vitro ADME

C[C@H]1N=C(c2ccccc2F)c2cc(Br)ccc2-n2cnc(C(=O)O)c21 [MIDD0301]
sensorimotor inhibition on rotarod [1]: absence of sensorimotor inhibition | concentration at which current change saturated ([2]; 600 nM GABA): 100 nM | maximal potentiation ([2]; 600 nM GABA = 100 %): 512% | pEC50 ([2]; read-out: EC50 of current potentiation, 600 nM GABA): 7.77 | EdU cell staining of lung sections (alveolar region) [3]: reduced cell staining | IFN-γ concentration in lung homogenates [4]: not altered significantly | IL-2 concentration in lung homogenates [4]: not altered significantly | IL-6 concentration in lung homogenates [4]: not altered significantly | IL-10 expression in the lung [4]: not significantly altered | IL-17A levels in lung homogenates [4]: significantly reduced | lung TNF-α levels [4]: decreased | IL-4 levels in lung homogenates ([4]; vs vehicle-treated ova s/c mice): reduced | microsomal stability t1/2 [5]: 9.15 h | activation of GABAARs among alpha subtypes tested [6]: activating GABAARs strongly | binding [7]: no significant binding | plasma protein binding [8]: 88% | blood brain barrier penetration ([9]; 25 mg/kg single oral): Poor | Tmax ([9]; blood and lung, 25 mg/kg single oral): ≤ 0.667 h | AUC ([9]; blood, 25 mg/kg single oral): 2087.1 µg·min/g | Cmax ([9]; blood, 25 mg/kg single oral): 8.24 µg/g | half-life ([9]; blood, 25 mg/kg single oral): 13.9 h | rate of elimination ([9]; blood, 25 mg/kg single oral): 0.001 min⁻¹ | AUC ([9]; brain, 25 mg/kg single oral): 107.7 µg·min/g | elimination rate compared with blood ([9]; lung tissue, 25 mg/kg single oral): somewhat faster | AUC ([9]; lung, 25 mg/kg single oral): 1390.5 µg·min/g | Cmax ([9]; lungs, 25 mg/kg single oral): 4.39 µg/g | half-life ([9]; pharmacokinetic studies, as stated in abstract): ~14 h | effect on AHR (sRaw) ([10]; 20 mg/kg p.o. b.i.d. 5 days, 12.5 mg/ml methacholine): downward trend; also recorded: did not reduce AHR significantly | effect on AHR (sRaw) ([10]; 50 mg/kg p.o. b.i.d. 5 days, 12.5 mg/ml methacholine): sufficient to overcome induced AHR | effect on AHR (sRaw) ([10]; 100 mg/kg p.o. b.i.d. 5 days, 12.5 mg/ml nebulized methacholine): significantly reduced AHR | number of BALF CD4+ T cells ([11]; 20 mg/kg p.o. b.i.d. 5 days): significantly reduced | number of BALF CD4+ T cells ([11]; 50 mg/kg p.o. b.i.d. 5 days): significantly reduced | BALF F4/80+ cells (macrophages) ([11]; 100 mg/kg p.o. b.i.d. 5 days): reduced their numbers significantly | BALF Siglec F+ cell population (eosinophils/alveolar macrophages) ([11]; 100 mg/kg p.o. b.i.d. 5 days): reduced their numbers significantly | number of BALF CD4+ T cells ([11]; 100 mg/kg p.o. b.i.d. 5 days): significantly reduced | total inflammatory cells (CD45+) in BALF ([11]; 100 mg/kg p.o. b.i.d. 5 days): significant suppression | time to partial relaxation of muscle constriction ([12]; 25 μM in organ bath): ≤ 15 min | reversibility of relaxation effect ([12]; ASM washed with buffer and contracted again with substance P): reversible | pharmaceutically active concentration in tissue ([12]; assuming tracheal concentration is 10% of organ bath concentration): single digit micromolar concentration | smooth muscle relaxation compared with compound 2 ([12]; comparison with compound 2 data of ref 13): more pronounced smooth muscle relaxation | concentration giving significant relaxation of pre-contracted smooth muscle ([12]; substance P 1 μM, 60 minute assay, vs vehicle 0.1% DMSO): ≥ 25 µM | mucous production in the airways (mucin volume density) ([13]; 20 mg/kg b.i.d. 5 days): did not produce a significant change | mucous production in the airways (mucin volume density) ([13]; 50 mg/kg b.i.d. 5 days): did not produce a significant change | mucous production in the airways (mucin volume density) ([13]; 100 mg/kg b.i.d. 5 days): did not produce a significant change | microsomal stability t1/2 [14]: 25.77 h

OCc1cc(C(O)CNCCCCCCOCCCCc2ccccc2)ccc1O (stereo not shown) [salmeterol, reference compound]
effect on AHR (sRaw) ([10]; 1 mg/kg p.o. b.i.d. 5 days): no anti-AHR effect | effect on AHR (sRaw) ([10]; single oral dose 10 mg/kg acutely before measurement (data not shown)): without any significant effect on AHR | BALF eosinophil population ([11]; 1 mg/kg p.o. b.i.d. 5 days): no significant effect | BALF macrophage population ([11]; 1 mg/kg p.o. b.i.d. 5 days): no significant effect | number of BALF CD4+ T cells ([11]; 1 mg/kg p.o. b.i.d. 5 days): reduced | total inflammatory cells (leukocyte numbers) in BALF ([11]; 1 mg/kg p.o. b.i.d. 5 days): did not significantly change | mucous levels in the airways ([13]; 1 mg/kg b.i.d. 5 days): no effect
